Legend:
[1] = test system: Rattus norvegicus; assay: Gastric toxicity in albino rat assessed as edema at 100 mg/kg, po after 5 hrs by hematoxylin and eosin staining; type: organism-based; set-up: dose 100 mg/kg, route oral; settings: in vivo
Summary of the method: (§1)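 Stomach sections from control and treated rats were dewaxed and hydrated through graded alcohols. They were stained with haematoxylin 5–7 min, differentiated 5–10 s in 1% HCl in 70% alcohol, then stained with 1% eosin for 10 min. Mucosa of the fundic stomach was examined by light microscopy.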

[2] = test system: Rattus norvegicus; assay: Gastric toxicity in albino rat assessed as ulcer index at 100 mg/kg, po after 5 hrs; type: organism-based; set-up: dose 100 mg/kg, route oral; settings: in vivo
Summary of the method: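 Rats dosed orally at 100 mg/kg in 0.5% CMC (n = 4). Stomach lesions counted and graded by area: level I <1 mm², II 1–3 mm², III >3 mm². Ulcer index = 1×(level I count) + 2×(level II) + 3×(level III). Mean ± SEM; one-way ANOVA versus control.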

[3] = test system: Rattus norvegicus; assay: Antiinflammatory activity in albino rat assessed as inhibition of carrageenan-induced paw edema at 100 mg/kg, po administered 30 mins prior to challenge measured after 5 hrs relative to untreated control; type: functional
Summary of the method: (§2)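 Adult male albino rats (120–140 g), groups of four, fasted 24 h with water allowed. Test compound suspended in 0.5% w/v CMC in water, given orally at 100 mg/kg; controls received CMC alone. After 30 min, 0.1 mL of 1% carrageenan in saline injected subplantar into right hind paw, saline into left. Paw thickness measured by caliper; % inhibition = [(VR−VL)control − (VR−VL)treated]/(VR−VL)control ×100; one-way ANOVA versus control.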

[4] = test system: Rattus norvegicus; assay: Antiinflammatory activity in albino rat assessed as inhibition of carrageenan-induced paw edema at 100 mg/kg, po administered 30 mins prior to challenge measured after 3 hrs relative to untreated control; type: functional; summary of the method: as §2
[5] = test system: Rattus norvegicus; assay: Antiinflammatory activity in albino rat assessed as inhibition of carrageenan-induced paw edema at 100 mg/kg, po administered 30 mins prior to challenge measured after 4 hrs relative to untreated control; type: functional; summary of the method: as §2
[6] = test system: Rattus norvegicus; assay: Antiinflammatory activity in albino rat assessed as inhibition of carrageenan-induced paw edema at 100 mg/kg, po administered 30 mins prior to challenge measured after 2 hrs relative to untreated control; type: functional; summary of the method: as §2
[7] = test system: Rattus norvegicus; assay: Gastric toxicity in albino rat assessed as capillary dilation in lamina propia below fundic gland at 100 mg/kg, po after 5 hrs by hematoxylin and eosin staining; type: organism-based; set-up: dose 100 mg/kg, route oral; settings: in vivo; summary of the method: as §1
[8] = test system: Rattus norvegicus; assay: Antiinflammatory activity in albino rat assessed as inhibition of carrageenan-induced paw edema at 100 mg/kg, po administered 30 mins prior to challenge measured after 1 hr relative to untreated control; type: functional; summary of the method: as §2
[9] = test system: Rattus norvegicus; assay: Gastric toxicity in albino rat assessed as capillary inflammatory cells appearance at 100 mg/kg, po after 5 hrs by hematoxylin and eosin staining; type: organism-based; set-up: dose 100 mg/kg, route oral; settings: in vivo; summary of the method: as §1
[10] = test system: Rattus norvegicus; assay: Gastric toxicity in albino rat assessed as loss of glandular structure morphology at 100 mg/kg, po after 5 hrs by hematoxylin and eosin staining; type: organism-based; set-up: dose 100 mg/kg, route oral; settings: in vivo; summary of the method: as §1
[11] = test system: Rattus norvegicus; assay: Gastric toxicity in albino rat assessed as change in gastric mucosa structure at 100 mg/kg, po after 5 hrs by hematoxylin and eosin staining; type: organism-based; set-up: dose 100 mg/kg, route oral; settings: in vivo; summary of the method: as §1
[12] = test system: Rattus norvegicus; assay: Gastric toxicity in albino rat assessed as loss of mucosal membrane at the area of ulceration at 100 mg/kg, po after 5 hrs by hematoxylin and eosin staining; type: organism-based; set-up: dose 100 mg/kg, route oral; settings: in vivo; summary of the method: as §1

Row | Structure (SMILES) | Activity [1] | UI [2] | inhibition in vivo at 100 mg/kg [3] [%] | inhibition in vivo at 100 mg/kg [4] [%] | inhibition in vivo at 100 mg/kg [5] [%] | inhibition in vivo at 100 mg/kg [6] [%] | Activity [7] | inhibition in vivo at 100 mg/kg [8] [%] | Activity [9] | Activity [10] | Activity [11] | Activity [12]
1 | CC(=O)c1ccc(OCC(=O)Nc2ccc(C(=O)/C=C/c3ccc4c(c3)OCO4)cc2)cc1 | Toxic | 11.2 | 50 | 57 | 53 | 43 | Toxic | 37 | Toxic | – | – | –
2 | O=C(CBr)Nc1ccc(C(=O)/C=C/c2ccc(Cl)cc2)cc1 | – | 21.4 | 54 | 59 | 59 | 52 | – | 44 | – | Toxic | Toxic | Toxic

From ChEMBL document CHEMBL1926598, “Synthesis, anti-inflammatory activity and ulcerogenic liability of novel nitric oxide donating/chalcone hybrids” (Bioorg Med Chem, 2012)
